Source: PubChem
Hits are enriched below; roughly 2.2% of the tested compounds scored in any of these assays.
HNF4A DNA FP – change in binding of human HNF4 alpha to DNA; P41235; HNF4a-FITC DNA binding, fluorescence polarization, 1 h; activity change, % at 10 µM; hit rate 0.3% among 360,000; in the data active = activity change above about 30%, passing the limit was not always enough
Exocytosis inh – blocks lytic granule exocytosis. hit rate 0.66% among 360,000. AID 651702. TALL-104 LAMP-1 surface exposure, flow cytometry; cells stimulated with thapsigargin and PMA. inhibition, % at 10 µM;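 active = inhibition above about 55%, limit read from the data; inconclusive = no clear call, values can overlap the other calls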
CSN deneddyl inh – inhibitors of human CSN-mediated cullin deneddylation | Q92905 | Purified CSN, SCF-Nedd8-OG deneddylation, fluorescence polarization | inhibition, % at 12.5 µM | hit rate 0.38% among 360,000;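 active = pattern-corrected inhibition above about 35%, with an unprinted fluorescence ratio check between 0.5 and 1.5, limit read from the data, passing the limit was not always enough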;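 note: 0% = enzyme with substrate and 100% = substrate without enzyme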
Target sequence (Q92905 whole entry, looked up, one chain of several): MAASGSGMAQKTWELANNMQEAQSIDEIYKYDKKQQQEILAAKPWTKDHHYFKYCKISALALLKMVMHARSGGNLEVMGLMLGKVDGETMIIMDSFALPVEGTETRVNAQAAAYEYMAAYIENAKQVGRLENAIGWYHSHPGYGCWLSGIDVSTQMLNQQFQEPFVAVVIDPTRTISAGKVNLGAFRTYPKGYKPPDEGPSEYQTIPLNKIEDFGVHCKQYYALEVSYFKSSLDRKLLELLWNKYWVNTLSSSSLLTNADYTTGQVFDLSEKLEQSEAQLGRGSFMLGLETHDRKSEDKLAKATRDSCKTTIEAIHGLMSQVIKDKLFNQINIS
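Assay system: HEK293T-derived human Csn5 enzyme; quantity: 0.24 nM enzyme; medium: Tris/NaCl/DTT buffer, pH 7.5; also added: substrate SCFSkp2-Nedd8OG, 10 nM; doses: 12.5 µM compound; schedule: 90 min reaction at room temperature; signal: FP; read-out: % inhibition of substrate cleavage by Csn5; benchmarks: substrate-only high control, full reaction low control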
Myeloid diff MLP – promotes myeloid progenitor differentiation; AID 624256; calls only at 10 µM; hit rate 1% among 360,000; ER-HoxA9 myeloid progenitors, lysozyme-GFP differentiation, flow cytometry;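 active = normalized GFP-positive differentiation at or above the plate's own cutoff, the solvent-only control mean plus 3 SD; inconclusive = no clear call, values can overlap the other calls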;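 note: cells exposed to compound for four days before flow analysis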
* = called active by the depositor; i = inactive; ? = inconclusive; . = not tested or not shown; + = active, no number; ! = not confirmed by another sample.

SMILES | HNF4A DNA FP | Exocytosis inh | CSN deneddyl inh | Myeloid diff MLP
CCN(CC)C1CCN(C(=O)CCn2nnnc2CN2CCOCC2)C1 (centres undefined) | 4 | 0 | -3 | i
O=C(NCCN1CCOCC1)c1cc2sccc2n1Cc1ccc(Cl)cc1 | 2 | 2 | 0 | +
CCC(=O)Nc1cccc(NC(=S)NC(=O)c2ccccc2)c1 | 3 | -5 | -13 | i
OC(CNCCc1ccc(Cl)cc1)COc1cc(Cl)ccc1Cl (centres undefined) | 3 | -13 | 6 | i
Cc1cc(NCCCN2CCOCC2)n2nc(C)c(-c3ccc(F)cc3)c2n1 | -1 | 1 | 1 | i
Cc1nc(-c2ccc(F)cc2)c(CC(=O)N2CCN(S(=O)(=O)c3cccc([N+](=O)[O-])c3)CC2)s1 | 24 | -1 | 12 | +
CN(C)CCOc1ccc(C(C)(C)c2ccccc2)cc1 | 2 | -5 | -2 | i
O=C1CCCC(=NNC(=O)c2cc3ccccc3cc2O)C1 | 129 | 0 | 72* | i
Cc1ccc(Nc2nnc(C)c3ccccc23)c(C)c1 | 3 | 2 | -1 | i
COC(=O)[C@H](Cc1ccccc1)NC(=O)[C@@H](N)CC(=O)OCc1ccccc1 | 1 | -4 | 2 | +
Cc1ccc(C)c(NC(=O)C2CCCN(c3cnccn3)C2)c1 (centres undefined) | 2 | -1 | 1 | i
C=CCOc1ccc(/C=C2\SC(=S)N(NS(=O)(=O)c3ccc(C)cc3)C2=O)cc1 | -7 | -8 | 10 | i
COc1cc(N(Cc2ccccc2)Cc2ccccc2)c2ncn(C(C)C)c2c1 | -3 | -1 | -5 | i
CS(=O)(=O)c1ccc2c(c1)sc1nc(=O)c(/C=C3/C=CC(=O)C(O)=C3)c(N)n12 | 27 | 0 | 185 | i
CCOc1cc(Br)c(C(C)NC(=O)c2cccnc2)cc1OCC (centres undefined) | 1 | 10 | -8 | i
CCOc1ccc2c(c1)S/C(=C\c1cccs1)C(=O)N2 | 8 | -1 | 40* | i
COc1ccccc1/C=N/NC(=O)c1cccc(OC(F)(F)C(F)F)c1 | -2 | -3 | 2 | i
CCN(CC)CCN(Cc1cc2cc3c(cc2[nH]c1=O)OCO3)C(=S)NCc1ccco1 | -1 | -5 | 35* | i
O=C(Nc1ccc(N2CCCCC2)c(Cl)c1)c1cccnc1 | 9 | -2 | 10 | +
OC(CN1CCN(c2cccc(Cl)c2)CC1)c1ccccc1 (centres undefined) | -4 | -12 | 0 | i
COc1ccc(C(C)(O)c2nc(-c3ccncc3)cs2)cc1 (centres undefined) | -1 | 1 | 4 | +
CC(NC(=O)c1ccco1)C(=O)N1CCc2ccccc2C1 (centres undefined) | 3 | -2 | -2 | +
CCOC(=O)c1c(NC(=O)c2c(-c3ccccc3)noc2C)sc(C)c1-c1ccccc1 | 0 | 0 | -1 | +
CCN(CC)c1ccc(/C=C2\C(=N)N3N=C(CC(=O)N4CCOCC4)SC3=NC2=O)cc1 | 205 | 0 | 122 | +
O=C1NC(=O)N(Cc2ccccc2)C1=O | 5 | 14 | -7 | +
SMILES | HNF4A DNA FP | Exocytosis inh | CSN deneddyl inh | Myeloid diff MLP
Oc1ccc(Br)cc1C=Nc1ccc2c3c(cccc13)CC2 | 30 | 26 | 7 | +
O=C(NCc1ccccc1)C(c1ccccc1F)n1c(=O)c(-c2cc3ccccc3[nH]2)nc2ccccc21 (centres undefined) | 6 | 13 | 1 | i
CNc1ccc(Br)cc(C(=O)/C=C/c2ccc(Cl)cc2Cl)c1=O | 9 | 100* | 30 | i
O=C(CCCN=C1NS(=O)(=O)c2ccccc21)OCc1cc([N+](=O)[O-])cc2c1OCOC2 | 4 | 3 | -4 | +
O=C(Cc1ccccc1)NCC(=O)OCc1cccc([N+](=O)[O-])c1 | 1 | -1 | 38* | i
CCN(CC)CCn1c(SCC(=O)Nc2cccc(OC)c2)nc2c(sc3ccccc32)c1=O | -2 | 69* | 2 | i
O=C(Cc1c[nH]c2ccccc12)N1CCN(S(=O)(=O)c2cccc(Cl)c2Cl)CC1 | -2 | -6 | -2 | i
O=c1[nH][nH]cc1C=Nc1ccc(Cl)cc1Cl | 3 | -1 | -2 | i
O=C(CCN1C(=O)S/C(=C\c2ccccc2)C1=O)N1CCCCC1 | -2 | -11 | 2 | i
Cc1ccc(CN=Cc2[nH]c3ccc(Br)c(Cl)c3c2O)cc1 | 46* | 9 | 0 | i
CCC(C)Sc1cccc(-c2nc3cc(C)ccn3c2NC2CCCCC2)c1 (centres undefined) | 11 | 57*! | 6 | +!
